Laboratory results reported in ChEMBL document CHEMBL1137338, “Effects of substitution on 9-(3-bromo-4-fluorophenyl)-5,9-dihydro-3H,4H-2,6-dioxa-4- azacyclopenta[b]naphthalene-1,8-dione, a dihydropyridine ATP-sensitive potassium channel opener” (J Med Chem, 2006).

Tests used:
[1] = molecular target: T1, Sulfonylurea receptor 2, Kir6.2 (Homo sapiens) (UniProt Q14654+O60706); test: Ability to open human urinary bladder Kir6.2 containing SUR2B in Ltk cells by FLIPR assay relative to P1075; assay type: functional, cell-based
Summary of the method: (§1)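 Ltk- cells stably transfected with the Kir6.2/SUR2B exon 17- splice variant. Membrane potential was followed with DiBAC dye in a 96-well cell-based kinetic fluorescence (FLIPR) assay. The highest concentration tested was 10 µM. Each compound's maximal fluorescence response was expressed as % of the response to the reference opener.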

[2] = molecular target: T2, Sulfonylurea receptor 2, Kir6.2 (Homo sapiens, UniProt O60706+Q14654); test: (§2) Ability to open human urinary bladder Kir6.2 channel containing SUR2B in Ltk cells by FLIPR assay; assay type: functional, cell-based; summary of the method: as §1
T2 sequence (Q14654 whole entry): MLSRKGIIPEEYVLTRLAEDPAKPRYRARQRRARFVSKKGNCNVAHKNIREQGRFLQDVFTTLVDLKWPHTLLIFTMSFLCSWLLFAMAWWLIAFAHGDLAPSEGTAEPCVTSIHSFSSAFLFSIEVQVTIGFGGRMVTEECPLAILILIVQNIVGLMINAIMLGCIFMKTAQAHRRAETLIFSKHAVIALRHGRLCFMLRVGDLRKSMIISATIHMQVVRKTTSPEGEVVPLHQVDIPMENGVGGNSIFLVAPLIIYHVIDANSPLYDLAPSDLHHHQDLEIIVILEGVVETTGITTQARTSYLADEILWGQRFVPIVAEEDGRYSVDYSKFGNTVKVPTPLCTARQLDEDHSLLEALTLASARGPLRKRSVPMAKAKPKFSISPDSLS
T2 sequence (O60706 whole entry): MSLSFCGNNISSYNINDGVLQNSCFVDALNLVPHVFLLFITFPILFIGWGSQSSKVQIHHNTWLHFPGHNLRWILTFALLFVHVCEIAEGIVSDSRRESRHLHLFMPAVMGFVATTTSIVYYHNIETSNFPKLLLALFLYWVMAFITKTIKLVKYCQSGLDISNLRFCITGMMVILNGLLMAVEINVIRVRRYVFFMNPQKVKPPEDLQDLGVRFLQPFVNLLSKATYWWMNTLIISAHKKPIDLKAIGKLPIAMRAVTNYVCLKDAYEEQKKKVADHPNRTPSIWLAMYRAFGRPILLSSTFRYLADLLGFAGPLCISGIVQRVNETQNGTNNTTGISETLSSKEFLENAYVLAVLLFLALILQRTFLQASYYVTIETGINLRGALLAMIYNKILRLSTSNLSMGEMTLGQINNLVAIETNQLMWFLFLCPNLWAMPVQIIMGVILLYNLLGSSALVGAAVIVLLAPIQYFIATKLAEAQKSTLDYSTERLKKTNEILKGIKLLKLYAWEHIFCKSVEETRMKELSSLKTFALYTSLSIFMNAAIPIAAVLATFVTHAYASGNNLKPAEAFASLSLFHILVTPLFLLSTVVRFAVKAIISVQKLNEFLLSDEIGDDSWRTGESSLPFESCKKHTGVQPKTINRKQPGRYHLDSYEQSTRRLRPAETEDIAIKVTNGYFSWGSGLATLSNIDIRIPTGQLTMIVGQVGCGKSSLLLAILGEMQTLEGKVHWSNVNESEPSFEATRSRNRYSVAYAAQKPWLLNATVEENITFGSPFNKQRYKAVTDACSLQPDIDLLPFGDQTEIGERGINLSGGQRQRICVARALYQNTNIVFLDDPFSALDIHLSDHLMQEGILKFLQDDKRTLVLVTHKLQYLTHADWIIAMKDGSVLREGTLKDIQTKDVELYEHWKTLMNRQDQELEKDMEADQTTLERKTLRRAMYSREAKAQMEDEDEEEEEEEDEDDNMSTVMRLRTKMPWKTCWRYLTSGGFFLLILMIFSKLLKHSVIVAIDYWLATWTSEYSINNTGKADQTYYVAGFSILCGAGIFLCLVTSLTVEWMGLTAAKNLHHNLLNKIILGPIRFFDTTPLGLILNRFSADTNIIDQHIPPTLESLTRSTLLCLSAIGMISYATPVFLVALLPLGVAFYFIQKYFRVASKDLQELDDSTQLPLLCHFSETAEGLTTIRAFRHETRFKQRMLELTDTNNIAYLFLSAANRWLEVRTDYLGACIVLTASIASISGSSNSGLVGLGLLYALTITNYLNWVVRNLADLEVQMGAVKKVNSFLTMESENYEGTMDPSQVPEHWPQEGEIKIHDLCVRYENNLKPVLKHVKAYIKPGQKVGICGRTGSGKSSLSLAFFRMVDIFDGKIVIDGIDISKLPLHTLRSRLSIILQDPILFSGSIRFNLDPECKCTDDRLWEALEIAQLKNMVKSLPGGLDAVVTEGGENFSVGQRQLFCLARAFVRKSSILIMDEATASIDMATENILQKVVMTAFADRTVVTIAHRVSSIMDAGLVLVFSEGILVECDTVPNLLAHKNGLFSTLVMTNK

[3] = molecular target: T1, Sulfonylurea receptor 2, Kir6.2 (Homo sapiens); test: Activity against pig bladder KATP channel opening assessed as ability to relax spontaneous bladder contraction relative to P1075; assay type: functional; settings: Sus scrofa; target entry is the homologue from another species
[4] = molecular target: T1, Sulfonylurea receptor 2, Kir6.2 (Homo sapiens); test: Activity against pig bladder KATP channel opening assessed as ability to relax field-stimulated pig detrusor relative to P1075; assay type: functional; settings: Sus scrofa; target entry is the homologue from another species
[5] = molecular target: T1, Sulfonylurea receptor 2, Kir6.2 (Homo sapiens); test: as §2; assay type: functional, cell-based; settings: filed as partial agonist; summary of the method: as §1
[6] = molecular target: T2, Sulfonylurea receptor 2, Kir6.2; test: Activity against pig bladder KATP channel opening assessed as ability to relax field-stimulated pig detrusor; assay type: functional, Sus scrofa; settings: target entry is the homologue from another species

Row | SMILES | Efficacy [1] [%] | EC50 [2] [nM] | Efficacy [3] [%] | Efficacy [4] [%] | Activity [5] | EC50 [6] [nM]
1 | CC[C@H]1OC(O)=C2C1=NC1=C(C(=O)OC1)[C@H]2c1ccc(F)c(Br)c1 (relative stereo) | 74 | 72.4 |  |  |  | 
2 | CC1(C)Oc2ccc(C#N)cc2[C@H](N2CCCC2=O)[C@H]1O (single isomer, unassigned) | 83 |  | 100 | 99 |  | 
3 | O=C1COCC2=C1C(c1ccc(F)c(Br)c1)C1=C(O)OCC1=N2 (stereo in doubt; 6b) | 101 |  | 100 | 88 |  | 
4 | C[C@@H]1OCC2=C(C1=O)[C@@H](c1ccc(F)c(Br)c1)C1=C(O)OCC1=N2 (stereo in doubt; 7a) | 17 |  |  |  | Partial agonist | 
5 | C[C@@H]1OCC2=C(C1=O)[C@H](c1ccc(F)c(Br)c1)C1=C(O)OCC1=N2 (stereo in doubt; 8a) | 15 |  |  |  | Partial agonist | 
6 | C[C@@H]1OCC2=C(C1=O)[C@H](c1ccc(F)c(Br)c1)C1=C(O)OCC1=N2 (stereo in doubt; 8b) | 16 |  |  |  | Partial agonist | 
7 | CC[C@@H]1OCC2=C(C1=O)[C@@H](c1ccc(F)c(Br)c1)C1=C(O)OCC1=N2 (stereo in doubt; 10a) [listing 1 of 2 here] |  | 776 |  |  |  | 2690
8 | CC[C@@H]1OCC2=C(C1=O)[C@@H](c1ccc(F)c(Br)c1)C1=C(O)OCC1=N2 (stereo in doubt; 10a) [listing 2 of 2 here] | 83 |  |  | 86 |  | 
9 | CC[C@@H]1OCC2=C(C1=O)[C@@H](c1ccc(F)c(Br)c1)C1=C(O)OCC1=N2 (stereo in doubt; 10b) [listing 1 of 2 here] |  | 1380 |  |  |  | 891
10 | CC[C@@H]1OCC2=C(C1=O)[C@@H](c1ccc(F)c(Br)c1)C1=C(O)OCC1=N2 (stereo in doubt; 10b) [listing 2 of 2 here] | 46 |  |  | 95 |  | 
11 | C[C@@H]1OC(O)=C2C1=NC1=C(C(=O)COC1)[C@H]2c1ccc(F)c(Br)c1 (stereo in doubt; 17a) [listing 1 of 2 here] |  | 0.912 |  |  |  | 35.5
12 | C[C@@H]1OC(O)=C2C1=NC1=C(C(=O)COC1)[C@H]2c1ccc(F)c(Br)c1 (stereo in doubt; 17a) [listing 2 of 2 here] | 105 |  |  | 97 |  | 
13 | CC[C@H]1OC(O)=C2C1=NC1=C(C(=O)COC1)[C@H]2c1ccc(F)c(Br)c1 (stereo in doubt; 21a) [listing 1 of 2 here] |  | 7240 |  |  |  | 2950
14 | CC[C@H]1OC(O)=C2C1=NC1=C(C(=O)COC1)[C@H]2c1ccc(F)c(Br)c1 (stereo in doubt; 21a) [listing 2 of 2 here] | 54 |  |  | 94 |  | 
15 | CC[C@H]1OC(O)=C2C1=NC1=C(C(=O)COC1)[C@H]2c1ccc(F)c(Br)c1 (stereo in doubt; 21b) | 46 |  | 96 | 77 | Partial agonist | 
16 | CCC[C@H]1OC(O)=C2C1=NC1=C(C(=O)COC1)[C@H]2c1ccc(F)c(Br)c1 (stereo in doubt; 23b) | 45 |  | 99 | 34 | Partial agonist | 
17 | CCCC[C@H]1OC(O)=C2C1=NC1=C(C(=O)COC1)[C@H]2c1ccc(F)c(Br)c1 (stereo in doubt; 29b) | 68 |  | 100 | 51 |  | 
18 | CC(C)C[C@H]1OC(O)=C2C1=NC1=C(C(=O)COC1)[C@H]2c1ccc(F)c(Br)c1 (stereo in doubt; 31b) [listing 1 of 2 here] |  | 10000 |  |  |  | 102
19 | CC(C)C[C@H]1OC(O)=C2C1=NC1=C(C(=O)COC1)[C@H]2c1ccc(F)c(Br)c1 (stereo in doubt; 31b) [listing 2 of 2 here] | 59 |  |  | 35 |  | 
20 | CC[C@H]1OC(O)=C2C1=NC1=C(C(=O)C(C)(C)OC1)[C@H]2c1ccc(F)c(Br)c1 (stereo in doubt; 36b) | 34 |  |  |  | Partial agonist | 
21 | CCC[C@H]1OC(O)=C2C1=NC1=C(C(=O)COC1)[C@H]2c1ccc(F)c(Cl)c1 (stereo in doubt; 39b) [listing 1 of 2 here] |  | 91.2 |  |  |  | 129
22 | CCC[C@H]1OC(O)=C2C1=NC1=C(C(=O)COC1)[C@H]2c1ccc(F)c(Cl)c1 (stereo in doubt; 39b) [listing 2 of 2 here] | 39 |  |  | 66 | Partial agonist | 
23 | CCC[C@H]1OC(O)=C2C1=NC1=C(C(=O)COC1)[C@H]2c1ccc(F)c(I)c1 (stereo in doubt; 41b) [listing 1 of 2 here] |  | 26.9 |  |  |  | 229
24 | CCC[C@H]1OC(O)=C2C1=NC1=C(C(=O)COC1)[C@H]2c1ccc(F)c(I)c1 (stereo in doubt; 41b) [listing 2 of 2 here] | 94 |  |  | 86 |  | 
25 | CC[C@H]1OCC(O)=C2C1=NC1=C(C(=O)COC1)[C@H]2c1ccc(F)c(Br)c1 (stereo in doubt; 71a) | 40 |  | 98 | 54 | Partial agonist | 
26 | CC[C@H]1OCC(O)=C2C1=NC1=C(C(=O)COC1)[C@H]2c1ccc(Cl)c(Cl)c1 (stereo in doubt; 74b) | 57 |  | 92 | 41 | Partial agonist | 
27 | CC[C@H]1OCC(O)=C2C1=NC1=C(C(=O)COC1)[C@H]2c1ccc(Br)c(Cl)c1 (stereo in doubt; 76b) | 37 |  | 97 | 38 | Partial agonist | 
